KCNK3 block: human KCNK3 channel inhibitors, primary screen, CHO cells, FluxOR thallium flux, B-score; B-score at 10 µM; Potassium channel subfamily K member 3 (Homo sapiens), O14649; 0.84% of 340,000 active; FluxOR fluorescence; hits give low values; AID 602410, 2012;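 active means B-score under library mean minus 4 SD, starting fluorescence ratio at most library mean plus 5 SD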;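 further: more negative B-score means stronger inhibition of thallium flux through KCNK3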
KCNK9 inh: KCNK9 potassium channel inhibitors, primary screen, HEK293 cells, thallium flux | Potassium channel subfamily K member 9 (Homo sapiens), Q9NPC2 | B-score at 10 µM | 1.2% of 310,000 active | FluxOR thallium flux fluorescence; hits give low values | AID 488922, 2010;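 active means ratio B-score over 3 SD below the library mean, with starting fluorescence within 5 SD of its mean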;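 further: negative B-score means less thallium flux so channel inhibition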
KCNQ1 block: inhibitors of human KCNQ1 channel, primary screen, cell-based, thallium flux, high-throughput. CHO-K1 KCNQ1, FluxOR thallium flux fluorescence; hits give high values. B-score at 10 µM. 1.3% of 310,000 active;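 active means compounds whose thallium flux B-score, printed positive for inhibition, exceeds three library SD while starting fluorescence stays within three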;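 further: channel opened by potassium depolarization with thallium stimulus after 20 min compound exposure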
KCNQ1 pot: potentiators or activators of KCNQ1 channel, primary screen, cell-based, thallium flux, high-throughput. Potassium voltage-gated channel subfamily KQT member 1 (Homo sapiens), P51787. CHO-K1 KCNQ1, thallium flux FluxOR fluorescence; hits give high values. B-score at 10 µM. 0.35% of 310,000 active. AID 2648, 2010;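 active means fluorescence ratio B-score, a plate-corrected score, at least three library SD, with initial intensity B-score within 5 SD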
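Doses: Single concentration per compound, DMSO matched to controls | Test system: KCNQ1-transfected CHO-K1 cells | Timing: 90 min dye loading and 20 min compound exposure, both at room temperature | Measured by: Kinetic FluxOR thallium fluorescence, 10-s 1-Hz baseline, 110-s post-stimulus read | Medium: Assay buffer with matched DMSO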
hERG protect: hERG rescue from dofetilide block, primary screen, cell-based, CHO-hERG, FluxOR thallium flux, dofetilide IC70; Voltage-gated inwardly rectifying potassium channel KCNH2 (Homo sapiens), Q12809; activation (rescue from dofetilide block), less the hit threshold, % at 10 µM; 0.51% of 310,000 active; dofetilide IC70 present;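 active means activation above the mean of controls blocked by dofetilide plus 5 SD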;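 further: thallium influx through hERG after potassium depolarization seen as dye fluorescence rise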
Cl transport mod: KCC2 cotransporter modulators, thallium flux, primary screen, cell-based, HEK293 KCC2, FluoZin-2 fluorescence, MLSMR; 2.2% of 190,000 active; B-score of Tl+ flux slope (higher = more flux/activation; lower = inhibition) at 10 µM; AID 1456, 2008; KCC2 cells, thallium flux FluoZin-2 fluorescence; Solute carrier family 12 member 5 (Homo sapiens), Q9H2X9;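 active means thallium flux slope and its plate-corrected score both differing from the plate sample mean at a set confidence after two filtering rounds, in either direction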;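 further: slope of fluorescence scaled to starting intensity during 10 to 20 s after thallium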
KCC2 sec1: KCC2 modulators in sodium-free buffer, confirmation, cell-based, HEK293 KCC2, thallium flux, secondary assay | normalised thallium flux (F/F0 slope) at 10 µM | FluoZin2 fluorescence; hits give high values | AID 1713, 2009 | 15% of 3,700 active | shares compounds with Cl transport mod;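 active means thallium flux slope above the same plate's solvent-only control mean plus 3 SD; inconclusive means the two replicate wells disagree; inactive means no significant difference from solvent-only control wells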
KCC2 bumet counter: thallium flux persisting under bumetanide in KCC2 cells, confirmation, counter-screen for KCC2 modulator project, cell-based, HEK293 KCC2, FluoZin2, secondary assay 3; shares compounds with Cl transport mod; HEK293-KCC2 + bumetanide/ouabain; hits give high values; normalized thallium flux at 10 µM; 49% of 3,700 active;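 active means thallium entry rate above the same plate's blocked-transporter control wells by more than 3 SD; inconclusive means the two repeat wells disagree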;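 further: raw slope of fluorescence over initial fluorescence between 10 and 20 s after thallium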
KCC2 sec2: KCC2 modulators without ouabain present, confirmation, cell-based, HEK293 KCC2, thallium flux, FluoZin2, secondary assay 2. shares compounds with Cl transport mod. thallium flux FluoZin2 fluorescence; actives lie on both sides; F/F0 rise rate, 10–20 s post-thallium. normalized thallium flux at 10 µM. 23% of 3,700 active;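 active means thallium flux slope more than 3 SD above or below the plate's solvent-only control mean, mostly below; inconclusive means the two repeat wells disagreed; inactive means no significant shift from solvent-only controls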;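 further: raw slope with 0.1% DMSO as baseline and bumetanide as block control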
HEK counter1: thallium flux modulation in parental HEK cells, confirmation, counter-screen for KCC2 modulator project, cell-based, counterscreen 1; shares compounds with Cl transport mod; 46% of 3,700 active; thallium flux rate (normalised fluorescence) at 10 µM; AID 1716, 2009; HEK293 parental cells, thallium flux FluoZin2, ouabain; baseline-ratio fluorescence slope, 10–20 s after thallium;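 active means thallium flux rate significantly above the same plate's solvent-only control wells, beyond their mean plus 3 SD; inconclusive means the two replicate wells gave conflicting results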
KCC2 retest ouab: KCC2 inhibitors and activators, ouabain retest, confirmation, HEK-KCC2 cells | HEK293-KCC2, thallium flux FluoZin2 fluorescence; bidirectional: low = inhibitor, high = activator | raw Tl+ flux slope (below DMSO = inhibition, above = activation) at 10 µM | 48% of 3,700 active | shares compounds with Cl transport mod | AID 1717, 2009;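 active means thallium flux slope beyond 3 SD from same-plate DMSO control mean in most replicates, usually higher, sometimes lower; inconclusive means repeat tests gave conflicting results; inactive means no significant difference from controls in most replicates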;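 further: slope of initial-normalized fluorescence between seconds 10 and 20 after thallium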
HEK counter2: native HEK Tl+ uptake effects, second counter-screen – HEK cells, counterscreen 2, counter-screen for KCC2 modulator project, confirmation. 33% of 3,700 active. shares compounds with Cl transport mod. AID 1718, 2009. HEK293 parental, thallium flux FluoZin-2 fluorescence slope. thallium flux slope at 10 µM;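 active means thallium flux slope above the same plate's solvent-control mean plus 3 SD in both duplicate wells; inconclusive means duplicate wells that disagreed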;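 further: run without ouabain in cells lacking the KCC2 cotransporter; slope of fluorescence scaled to its starting value between 10 and 20 s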
* marks the source's active call; other numbers are inactive results. The list is not random: actives were taken first. Their share in the collection is about 4.1%.

Cc1ccc(/C=C/C2=NN(Cc3ccccc3)C(=O)CC2)cc1 was read as KCNK3 block inactive, KCNK9 inh inactive, KCNQ1 block inactive, KCNQ1 pot inactive and hERG protect -10.2.
Screening COc1ccccc1-n1c(-c2ccccc2)c[nH]c1=S returned KCNK3 block inactive, KCNK9 inh inactive, KCNQ1 block inactive, KCNQ1 pot inactive, hERG protect -11.7 and Cl transport mod -0.534.
O=C(COc1ccc(F)cc1)N1c2ccccc2CCc2ccccc21 was read as KCNK3 block inactive, KCNK9 inh inactive, KCNQ1 block inactive, KCNQ1 pot inactive, hERG protect -3.8 and Cl transport mod -0.0654.
For S=c1nc(-c2csc3c2CCCC3)[nH][nH]1 the results were KCNK3 block inactive, KCNK9 inh inactive, KCNQ1 block inactive, KCNQ1 pot inactive, hERG protect -5.7, Cl transport mod 4.2*, KCC2 sec1 0.0158, KCC2 bumet counter 0.0156*, KCC2 sec2 0.0313, HEK counter1 0.0148*, KCC2 retest ouab 0.0221* and HEK counter2 0.0172*.
Screening Cc1cc(O)c(-c2n[nH]c3c2C(c2cccc(O)c2)N(Cc2cccnc2)C3=O)cc1Cl (stereo not drawn) returned KCNK3 block inactive, KCNK9 inh inactive, KCNQ1 block inactive, KCNQ1 pot inactive, hERG protect -4.9 and Cl transport mod -1.14.
O=C(NC(=S)N1CCN(C/C=C/c2ccccc2)CC1)c1ccc(F)cc1 was read as KCNK3 block inactive, KCNK9 inh inactive, KCNQ1 block inactive, KCNQ1 pot 8*, hERG protect 0.6, Cl transport mod 151*, KCC2 sec1 0.00991*, KCC2 bumet counter 0.134*, KCC2 sec2 0.107*, HEK counter1 0.114*, KCC2 retest ouab 0.122* and HEK counter2 0.107*.

Source: PubChem BioAssay (several laboratories)
